These results are taken from PubChem BioAssay.

Test [1] can be described thus: Her2 expression decrease, cell viability multiplex – SKBR3 breast tumor cells, AlphaScreen, ATP viability, primary screen (AID 461;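 active = Her2 level under about 52% in both replicate screens, with viability over 70% of control, limit read from the data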;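 for Her2 level: lower value means less Her2 protein in the cells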;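 for viability: percent of carrier control wells set as 100% viability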). Particulars: SKBR3 Her2 protein level, 18-24 h, measured here: SKBR3 viability, ATP luminescence, at 10 µM. For orientation: Bead proximity is the source of the signal in Alpha formats.
Test [2] addresses Receptor tyrosine-protein kinase erbB-2 (Homo sapiens) (UniProt P04626). The test is described as above. The note with it: 18-24 h, at 10 µM, stronger effect = lower value.
Test [3] in a line: reduced viability of SK-BR-3 breast cancer cells – cell-based, 24 h, human, pilot screen (AID 572).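 Note: compound exposure lasted between 18 and 24 h rather than exactly 24 h; 100% = carrier-treated control wells.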 The note with it: SK-BR-3 viability, CellTiter-Glo luminescence, at 10 µM, stronger effect = lower value. Background: In ATP-based viability assays light output follows the ATP content of the culture.
Test [4] in a line: HUVEC growth inhibition – cell-based, human, primary screen (AID 575;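 active = viability at or below 30% in both replicate assays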;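 note: 100% = median of untreated cell wells with 0.1% DMSO on each plate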). The note with it: HUVEC proliferation, CellTiter-Glo luminescence, 72 h; at 10 µM; stronger effect = lower value. The method in brief:
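Material: primary human umbilical vein endothelial cells / Schedule: 72 h exposure, 37 °C, 5% CO2, 30 min RT equilibration / Signal: ATP-based CellTiter-Glo luminescent read / Read-out basis: percent of median DMSO-control luminescence / Control set: 32 DMSO-only cell-control wells (high), 32 MePR drug-control wells (low) per plate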

Test [5] can be described thus: H69AR cell proliferation blockers – human, duplicate replicates, primary screen (AID 580;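 active = viability at or under a set limit in both replicates, limit being median viability minus 3 SD, cut at about 48% in these data, passing the limit was not always enough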;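 note: 100% = mean luminescence of untreated wells and 0% = no signal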). Particulars: H69AR lung tumor cells viability, ATP luminescence, 72 h; at 10 µM; stronger effect = lower value.
Test [6] in a line: MRP1 drug-resistance reversers in H69AR cells – cell-based, doxorubicin co-treatment, pilot screen (AID 601;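 active = viability loss from added drug above about 55%, and viability with drug at most 40%, in both replicates, limit read from the data, passing the limit was not always enough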). The note with it: CellTiter-Glo, 72 h, at 10 µM; for differential viability (reversal): stronger effect = higher value.
The nature of test [7]: yeast transport mutant growth inhibition pilot in 384-well plates, post-Golgi transport modulator project (AID 636; in the data active = inhibition above about 31%). The note with it: absorbance 615 nm, about 18 h, stronger effect = higher value.
Test [8] can be described thus: growth suppression of yeast trafficking mutant, preliminary HTS, modulators of trafficking downstream of Golgi apparatus project, 1536-format plate, OD 615 nm (AID 637; in the data active = inhibition above about 30%). The note with it: yeast transport mutant growth, absorbance 615 nm, 18 h; stronger effect = higher value.
Where [9] appears, read: H69AR cells + 2 uM doxorubicin, measured here: viability with 2 uM doxorubicin, stronger effect = lower value.
Setting [10] is: H69AR cells, compound alone cytotoxicity.

Molecules are shown by their SMILES. Calls of active or inactive are those of the source.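 Rule for the calls, unless noted: active = viability at or below 10% of carrier control in both of two separate runs; inconclusive = viability at or below 10% in only one of the two runs; inactive = the rest.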 Square brackets hold non-standard residues; d marks the D form. Peptide text beside a SMILES is read from it. * marks the point of attachment. ξ: configuration not given here. Cbz = O=C(OCc1ccccc1)*; ξK = NCCCCC(N)C(=O)O

For orientation: viability means a read-out of living cells in per cent, often relative to untreated cells. As a reminder, the inhibition is the drop in the measured response relative to a control, in per cent.

Chain of Receptor tyrosine-protein kinase erbB-2 (Homo sapiens) (P04626 whole entry, looked up): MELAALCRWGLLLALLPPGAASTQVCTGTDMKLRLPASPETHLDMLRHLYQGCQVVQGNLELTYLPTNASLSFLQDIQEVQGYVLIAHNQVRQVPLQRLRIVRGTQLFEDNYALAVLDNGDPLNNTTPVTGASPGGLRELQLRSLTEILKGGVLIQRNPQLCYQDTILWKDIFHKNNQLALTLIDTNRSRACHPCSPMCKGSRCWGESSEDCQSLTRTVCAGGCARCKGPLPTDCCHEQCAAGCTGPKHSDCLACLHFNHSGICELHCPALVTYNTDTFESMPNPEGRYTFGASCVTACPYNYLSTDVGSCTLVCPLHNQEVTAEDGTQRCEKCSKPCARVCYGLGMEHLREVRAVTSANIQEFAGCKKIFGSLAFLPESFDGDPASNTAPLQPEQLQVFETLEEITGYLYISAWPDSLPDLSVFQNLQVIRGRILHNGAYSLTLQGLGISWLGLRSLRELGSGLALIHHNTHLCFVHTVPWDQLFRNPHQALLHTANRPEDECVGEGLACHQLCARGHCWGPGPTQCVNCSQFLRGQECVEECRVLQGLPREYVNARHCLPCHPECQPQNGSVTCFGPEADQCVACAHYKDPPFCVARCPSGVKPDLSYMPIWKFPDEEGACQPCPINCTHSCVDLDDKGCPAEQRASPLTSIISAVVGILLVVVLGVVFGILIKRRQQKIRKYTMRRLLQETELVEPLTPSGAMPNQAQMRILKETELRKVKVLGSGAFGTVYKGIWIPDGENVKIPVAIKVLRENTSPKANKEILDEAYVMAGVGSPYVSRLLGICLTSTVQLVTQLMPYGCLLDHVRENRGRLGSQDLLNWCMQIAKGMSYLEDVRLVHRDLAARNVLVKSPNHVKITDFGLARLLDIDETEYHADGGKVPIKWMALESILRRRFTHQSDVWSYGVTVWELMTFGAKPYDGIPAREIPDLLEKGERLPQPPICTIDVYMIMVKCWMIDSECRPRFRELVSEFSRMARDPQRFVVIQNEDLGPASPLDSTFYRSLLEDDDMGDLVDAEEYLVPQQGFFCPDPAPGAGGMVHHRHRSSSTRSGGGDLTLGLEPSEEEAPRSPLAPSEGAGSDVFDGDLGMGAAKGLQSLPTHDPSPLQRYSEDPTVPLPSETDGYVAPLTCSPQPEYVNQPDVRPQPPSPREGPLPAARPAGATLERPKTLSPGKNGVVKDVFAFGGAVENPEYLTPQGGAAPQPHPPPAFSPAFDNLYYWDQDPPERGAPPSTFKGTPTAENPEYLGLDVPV

Consider `O=C(OC1CCOC1=O)c1ccc(S(=O)(=O)N2CCCCCC2)cc1` (stereo not given), for which the viability in test [1] was 95.5%; in test [3] it was 95.5% (inactive); in test [4], 95.3% (inactive); in test [5], 106% (inactive); in test [6] (setting [9]), 93.6%; in test [6] (setting [10]), 106%. In test [2], the Her2 level is 113% (inactive). The differential viability (reversal) in test [6] (H69AR cells + 2 uM doxorubicin) was 12.5% (inactive). Also, the inhibition is 0.26% (inactive) in test [7] and 1.83% (inactive) in test [8].
Turning to `COc1cc2c(cc1OC)C(c1cccnc1)CC(=O)N2` (stereo not given), the viability is 106% in test [1]; 106% (inactive) in test [3]; 82.2% (inactive) in test [4]; 97.4% (inactive) in test [5]; 88.7% in test [6] (setting [9]); 97.4% in test [6] (setting [10]). For the same compound, the Her2 level in test [2] is 95% (inactive). For the same compound, in test [6] (H69AR cells + 2 uM doxorubicin), the differential viability (reversal) is 8.69% (inactive). The inhibition in test [7] is -1.73% (inactive); in test [8], -0.98% (inactive).
For the compound `Cc1cc(NS(=O)(=O)c2ccccc2)n(-c2ccccc2)n1`, the viability in test [1] was 106%; in test [3], 106% (inactive); in test [4] it was 85.2% (inactive); in test [5] it was 96.2% (inactive); in test [6] (setting [9]), 98.6%; in test [6] (setting [10]), 96.2%. The Her2 level in test [2] is 95.5% (inactive). For the same compound, in test [6] (H69AR cells + 2 uM doxorubicin), the differential viability (reversal) is -2.34% (inactive). In addition, the results for the inhibition in test [7] and in test [8] were -4.13% (inactive) and 2.1% (inactive), respectively.
For the compound `COc1cccc(NC(=O)COC(=O)c2ccco2)c1`, the viability was 112% in test [1]; 112% (inactive) in test [3]; 97.6% (inactive) in test [4]; 83.8% (inactive) in test [5]; 81.1% in test [6] (setting [9]); 83.8% in test [6] (setting [10]). Besides, in test [2], the Her2 level is 94% (inactive). Further, the differential viability (reversal) in test [6] (H69AR cells + 2 uM doxorubicin) is 2.71% (inactive). Further, the inhibition in test [7] was -6.8% (inactive); in test [8], -1.27% (inactive).
Regarding `O=C(CSCc1cnn(-c2ccccc2)c1-n1cccc1)NCC1CCCO1` (stereo not given), the viability was 97.5% in test [1]; 97.5% (inactive) in test [3]; 94.1% (inactive) in test [4]; 93.7% (inactive) in test [5]; 104% in test [6] (setting [9]); 93.7% in test [6] (setting [10]). Also, the Her2 level in test [2] was 85% (inactive). In addition, the differential viability (reversal) in test [6] (H69AR cells + 2 uM doxorubicin) was -10.7% (inactive). For the same compound, the inhibition is -4.59% (inactive) in test [7] and -2.7% (inactive) in test [8].
On to `COc1ccc(S(=O)(=O)N2CCOCC2)cc1C(=O)Nc1cc(C)on1`, for which the viability is 102% in test [1]; 102% (inactive) in test [3]; 102% (inactive) in test [4]; 93.9% (inactive) in test [5]; 85.8% in test [6] (setting [9]); 93.9% in test [6] (setting [10]). The Her2 level in test [2] was 124% (inactive). For the same compound, the differential viability (reversal) in test [6] (H69AR cells + 2 uM doxorubicin) was 8.07% (inactive). Besides, the results for the inhibition in test [7] and in test [8] were -3.42% (inactive) and -9.83% (inactive), respectively.
Regarding `COc1cc(NC(=O)c2cc(OC)c(OC)c(OC)c2)c(OC)cc1NC(=O)CN1CCCCC1`, the viability in test [1] is 86.5%; in test [3] it was 86.5% (inactive); in test [4], 67.9% (inactive); in test [5], 65.9% (inactive); in test [6] (setting [9]), 77.6%; in test [6] (setting [10]) it was 65.9%. In addition, in test [2], the Her2 level is 68.5% (inactive). In addition, the differential viability (reversal) in test [6] (H69AR cells + 2 uM doxorubicin) was -11.7% (inactive). Further, the inhibition in test [7] was -5.27% (inactive); in test [8], -7.5% (inactive).
In the case of `CCn1c(=O)cc(SCC(=O)N2CCOCC2)c2ccccc21`, the viability in test [1] was 92%; in test [3], 92% (inactive); in test [4], 63.1% (inactive); in test [5] it was 85.4% (inactive); in test [6] (setting [9]), 68%; in test [6] (setting [10]), 85.4%. For the same compound, the Her2 level in test [2] is 75% (inactive). The differential viability (reversal) in test [6] (H69AR cells + 2 uM doxorubicin) is 17.4% (inactive). Further, the inhibition in test [7] was -6.05% (inactive); in test [8], -3.45% (inactive).
Take `O=C(CC1CCS(=O)(=O)C1)Nc1ccc[nH]c1=O` (stereo not given): the viability was 102% in test [1]; 102% (inactive) in test [3]; 88.1% (inactive) in test [4]; 106% (inactive) in test [5]; 92.3% in test [6] (setting [9]); 106% in test [6] (setting [10]). For the same compound, the Her2 level in test [2] was 82.5% (inactive). In addition, the differential viability (reversal) in test [6] (H69AR cells + 2 uM doxorubicin) is 14.1% (inactive). Also, the inhibition is -4.74% (inactive) in test [7] and -8% (inactive) in test [8].
As to `CCNc1nc(N2CCCCC2)nc(-n2nnc(C(=O)OCC)c2C)n1`, the viability is 162% in test [1]; 162% (inactive) in test [3]; 116% (inactive) in test [4]; 95.7% (inactive) in test [5]; 94.3% in test [6] (setting [9]); 95.7% in test [6] (setting [10]). The Her2 level in test [2] is 94% (inactive). Further, the differential viability (reversal) in test [6] (H69AR cells + 2 uM doxorubicin) was 1.31% (inactive). The inhibition is -6.45% (inactive) in test [7] and 4.75% (inactive) in test [8].
On to `Nc1nonc1NC(=O)CSc1nc2ccccc2s1`, for which the viability in test [1] was 86%; in test [3], 86% (inactive); in test [4], 91.2% (inactive); in test [5] it was 90.8% (inactive); in test [6] (setting [9]), 86.7%; in test [6] (setting [10]) it was 90.8%. Moreover, the Her2 level in test [2] was 110% (inactive). For the same compound, in test [6] (H69AR cells + 2 uM doxorubicin), the differential viability (reversal) was 4.11% (inactive). Further, the inhibition is 6.18% (inactive) in test [7] and -8% (inactive) in test [8].
As to `CCCCc1noc2c1/C(=N\O)CC(c1ccccc1)C2` (stereo not given), the viability was 86% in test [1]; 86% (inactive) in test [3]; 108% (inactive) in test [4]; 90.5% (inactive) in test [5]; 91.3% in test [6] (setting [9]); 90.5% in test [6] (setting [10]). Also, the Her2 level in test [2] is 82.5% (inactive). The differential viability (reversal) in test [6] (H69AR cells + 2 uM doxorubicin) was -0.815% (inactive). Besides, the inhibition in test [7] is 3.11% (inactive); in test [8], -3.77% (inactive).
Consider `Cc1nc(=S)n(-c2ccccc2)[nH]1`, for which the viability in test [1] is 104%; in test [3], 104% (inactive); in test [4], 107% (inactive); in test [5], 107% (inactive); in test [6] (setting [9]), 105%; in test [6] (setting [10]), 107%. For the same compound, the Her2 level in test [2] was 107% (inactive). For the same compound, the differential viability (reversal) in test [6] (H69AR cells + 2 uM doxorubicin) was 2.28% (inactive). The values for the inhibition in test [7] and in test [8] were -3.2% (inactive) and -9.35% (inactive), respectively.
In the case of `Cc1ccc(N2C(=O)c3ccccc3C2O)nc1` (stereo not given), the viability in test [1] was 122%; in test [3], 122% (inactive); in test [4], 59.8% (inactive); in test [5], 53.6% (inactive); in test [6] (setting [9]) it was 53.3%; in test [6] (setting [10]), 53.6%. Besides, the Her2 level in test [2] is 93% (inactive). In test [6] (H69AR cells + 2 uM doxorubicin), the differential viability (reversal) was 0.305% (inactive). For the same compound, the inhibition in test [7] was -0.13% (inactive); in test [8], -1.83% (inactive).
Turning to `COC(=O)C(CCCCNC(=O)OCc1ccccc1)NC(=O)CN` (stereo not given) (H-Gly-[ξK](Cbz)-OMe), the viability is 109% in test [1]; 109% (inactive) in test [3]; 96.6% (inactive) in test [4]; 100% (inactive) in test [5]; 95.5% in test [6] (setting [9]); 100% in test [6] (setting [10]). For the same compound, the Her2 level in test [2] is 92.5% (inactive). Moreover, in test [6] (H69AR cells + 2 uM doxorubicin), the differential viability (reversal) was 4.78% (inactive). Also, the inhibition was -2.6% (inactive) in test [7] and -0.79% (inactive) in test [8].
Regarding `COC(=O)Cn1cnc2c(nnn2-c2ccc(C)cc2)c1=O`, the viability in test [1] was 86%; in test [3] it was 86% (inactive); in test [4] it was 112% (inactive); in test [5], 94.7% (inactive); in test [6] (setting [9]), 87.7%; in test [6] (setting [10]), 94.7%. Also, the Her2 level in test [2] was 108% (inactive). In addition, the differential viability (reversal) in test [6] (H69AR cells + 2 uM doxorubicin) is 7% (inactive). The inhibition is -6.62% (inactive) in test [7] and -2.17% (inactive) in test [8].
